Laboratory results reported in ChEMBL document CHEMBL3739367, “Design and synthesis of fused tetrahydroisoquinoline-iminoimidazolines” (Eur J Med Chem, 2015).

Experiments:
[1] = Cytotoxicity against human SH-SY5Y cells after 72 hrs by MTT assay; format: cell-based
Summary of the method: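 SH-SY5Y neuroblastoma cells grown in DMEM with 2 mM L-glutamine, streptomycin/penicillin, 1 mM non-essential amino acids, 10% heat-inactivated FBS, 37 °C, 5% CO2. Seeded 2000 cells/well, serum-starved 24 h to synchronise, then exposed to various compound concentrations (<0.1% DMSO) for 72 h; growth read by colorimetric MTT assay; CC50 reported.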

[2] = target: Adenosine receptor A2a (Homo sapiens, UniProt P29274); test: Displacement of [3H]-[…] from human adenosine A2A receptor expressed in HEK293 cells after 1 hr by scintillation counting; format: cell-based
Sequence of Adenosine receptor A2a (P29274 whole entry): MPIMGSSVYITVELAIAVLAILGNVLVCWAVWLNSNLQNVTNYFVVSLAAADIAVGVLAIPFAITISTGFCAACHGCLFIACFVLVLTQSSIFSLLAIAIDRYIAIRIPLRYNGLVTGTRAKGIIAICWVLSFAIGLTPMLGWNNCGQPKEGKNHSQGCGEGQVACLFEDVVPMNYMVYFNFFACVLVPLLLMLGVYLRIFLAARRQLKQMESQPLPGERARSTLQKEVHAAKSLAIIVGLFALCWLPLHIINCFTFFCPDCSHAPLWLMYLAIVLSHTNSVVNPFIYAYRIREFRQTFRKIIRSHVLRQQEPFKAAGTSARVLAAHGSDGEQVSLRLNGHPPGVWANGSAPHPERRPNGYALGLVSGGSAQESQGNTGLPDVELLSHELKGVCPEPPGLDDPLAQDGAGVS

| Ki [2] | SMILES | CC50 at 72 h [1] |
| --- | --- | --- |
| > 200 µM | N=C1N[C@@H](Cc2ccc(F)cc2)CN1Cc1ccccc1 | > 100 µM |
| > 200 µM | N=C1N[C@@H](Cc2ccc(O)cc2)CN1Cc1ccccc1 | > 100 µM |
| > 200 µM | N=C1N(CCN2CCOCC2)C[C@@H]2Cc3ccccc3CN12 | > 100 µM |
| 35 µM | N=C1N(CCCCc2ccccc2)C[C@@H]2Cc3ccccc3CN12 | > 100 µM |
| > 200 µM | N=C1N(CCc2ccccn2)C[C@@H]2Cc3ccccc3CN12 | > 100 µM |
| 64 µM | N=C1N(Cc2ccccc2)C[C@@H]2Cc3ccccc3CN12 | > 100 µM |
| 44 µM | O=C1[C@@H]2Cc3ccccc3CN2C(=O)N1Cc1ccccc1 | > 100 µM |
| > 200 µM | COc1ccc(C[C@H]2CN(Cc3ccccc3)C(=N)N2)cc1 | > 100 µM |
| > 200 µM | CN1C(=N)N(Cc2ccccc2)CC1Cc1ccccc1 (racemic) | > 100 µM |

| SMILES | Ki [2] | CC50 at 72 h [1] |
| --- | --- | --- |
| CCCCCCN1C[C@@H]2Cc3ccccc3CN2C1=N | > 200 µM | > 100 µM |
| C[C@H]1CN(Cc2ccccc2)C(=N)N1 | > 200 µM | > 100 µM |
| N=C1N[C@@H](Cc2ccccc2)CN1Cc1ccccc1 | > 200 µM | > 100 µM |
| N=C1N(Cc2ccccc2)C[C@@H]2CCCCN12 | > 200 µM | > 100 µM |
